According to ChEMBL document CHEMBL2331506, “Design, synthesis, antiviral and cytostatic evaluation of novel isoxazolidine nucleotide analogues with a carbamoyl linker” (Bioorg Med Chem, 2013):
Calls of active or inactive are those of the source. The rule behind the calls is not given here.

Legend:
MDCK = assay: Cytotoxicity against dog MDCK cells assessed as alteration of cell morphology up to 100 uM by microscopic analysis; type: cell-based, Canis lupus familiaris
Summary of the method: (§1)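 Uninfected host-cell cultures were exposed to compound and examined by microscopy. Cytotoxicity was expressed as the minimum cytotoxic concentration (MCC) causing a microscopically detectable alteration of normal cell morphology.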

[1] = Cytotoxicity against cat CRFK cells assessed as alteration of cell morphology up to 100 uM by microscopic analysis; type: cell-based, Felis catus; summary of the method: as §1
Vero = assay: Cytotoxicity against african green monkey Vero cells assessed as alteration of cell morphology up to 100 uM by microscopic analysis; type: cell-based; settings: chlorocebus sabaeus; summary of the method: as §1
HeLa = assay: Cytotoxicity against human HeLa cells assessed as alteration of cell morphology up to 100 uM by microscopic analysis; type: cell-based; summary of the method: as §1
HEL = assay: Cytotoxicity against human HEL cells assessed as alteration of cell morphology up to 100 uM by microscopic analysis; type: cell-based; summary of the method: as §1
[2] = tested on: Human immunodeficiency virus 2; assay: Antiviral activity against Human immunodeficiency virus 2 ROD infected in human CEM cells assessed as reduction of virus-induced giant cell formation at 250 uM after 4 to 5 days; type: functional, organism-based; settings: CCRF-CEM
Summary of the method: (§2)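 CEM cells at 3 × 10^5 cells/mL were infected with HIV at 100 CCID50 per mL in the presence of compound dilutions. They were held 4–5 days at 37 °C in humidified CO2. Syncytium (giant cell) formation was scored microscopically, and EC50 was taken as the concentration inhibiting giant cell formation by 50%.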

[3] = tested on: Human immunodeficiency virus 1; assay: Antiviral activity against Human immunodeficiency virus 1 3B infected in human CEM cells assessed as reduction of virus-induced giant cell formation at 250 uM after 4 to 5 days; type: functional, organism-based; settings: CCRF-CEM; summary of the method: as §2
Feline coronavirus = assay: Antiviral activity against Feline coronavirus infected in cat CRFK cells assessed as reduction of virus-induced cytopathogenicity at 250 uM; type: functional, organism-based
Felid alphaherpesvirus 1 = assay: Antiviral activity against Feline herpes virus infected in cat CRFK cells assessed as reduction of virus-induced cytopathogenicity at 250 uM; type: functional, organism-based
Influenza B virus = assay: Antiviral activity against Influenza B virus infected in dog MDCK cells assessed as reduction of virus-induced cytopathogenicity at 250 uM; type: functional, organism-based
Summary of the method: (§3)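 Confluent cell monolayers were infected with 100 CCID50 of virus while exposed to varying compound concentrations. Cytopathicity was scored once it was complete in untreated infected controls. EC50 was taken as the concentration that reduced virus-induced cytopathogenicity by 50%.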

Influenza A virus [4] = assay: Antiviral activity against Influenza A virus H3N2 infected in dog MDCK cells assessed as reduction of virus-induced cytopathogenicity at 250 uM; type: functional, organism-based; summary of the method: as §3
Influenza A virus [5] = assay: Antiviral activity against Influenza A virus H1N1 infected in dog MDCK cells assessed as reduction of virus-induced cytopathogenicity at 250 uM; type: functional, organism-based; summary of the method: as §3
Punta Toro virus = assay: Antiviral activity against Punta Toro virus infected in african green monkey Vero cells assessed as reduction of virus-induced cytopathogenicity at 250 uM; type: functional, organism-based
Summary of the method: (§4)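 Confluent monolayers (HEL fibroblasts, Vero, or HeLa cells as listed) were infected with 100 CCID50 of virus in the presence of varying compound concentrations. Virus-induced cytopathicity or plaque formation was scored once cytopathicity was complete in untreated infected controls. EC50 was taken as the concentration reducing cytopathogenicity or plaque formation by 50%.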

Sindbis virus = assay: Antiviral activity against Sindbis virus infected in african green monkey Vero cells assessed as reduction of virus-induced cytopathogenicity at 250 uM; type: functional, organism-based; summary of the method: as §4
Coxsackievirus B4 = assay: Antiviral activity against Coxsackievirus B4 infected in african green monkey Vero cells assessed as reduction of virus-induced cytopathogenicity at 250 uM; type: functional, organism-based; summary of the method: as §4
[6] = tested on: Mammalian orthoreovirus 1; assay: Antiviral activity against Reovirus 1 infected in african green monkey Vero cells assessed as reduction of virus-induced cytopathogenicity at 250 uM; type: functional, organism-based; summary of the method: as §4
Human respirovirus 3 = assay: Antiviral activity against Parainfluenza virus 3 infected in african green monkey Vero cells assessed as reduction of virus-induced cytopathogenicity at 250 uM; type: functional, organism-based; summary of the method: as §4
[7] = tested on: Respiratory syncytial virus; assay: Antiviral activity against Respiratory syncytial virus long infected in human HeLa cells assessed as reduction of virus-induced cytopathogenicity at 250 uM; type: functional, organism-based; summary of the method: as §4
[8] = tested on: Vesicular stomatitis virus; assay: Antiviral activity against Vesicular stomatitis virus infected in human HeLa cells assessed as reduction of virus-induced cytopathogenicity at 250 uM; type: functional, organism-based; summary of the method: as §3
Human alphaherpesvirus 1 [9] = assay: Antiviral activity against thymidine kinase-deficient, ACV-resistant Herpes simplex virus 1 KOS infected in human HEL cells assessed as reduction of virus-induced cytopathogenicity at 250 uM; type: functional, organism-based; summary of the method: as §3
[10] = tested on: Vesicular stomatitis virus; assay: Antiviral activity against Vesicular stomatitis virus infected in human HEL cells assessed as reduction of virus-induced cytopathogenicity at 250 uM; type: functional, organism-based; summary of the method: as §3
Human alphaherpesvirus 2 = assay: Antiviral activity against Herpes simplex virus 2 G infected in human HEL cells assessed as reduction of virus-induced cytopathogenicity at 250 uM; type: functional, organism-based; settings: strain G; summary of the method: as §4
Human alphaherpesvirus 1 [11] = assay: Antiviral activity against Herpes simplex virus 1 KOS infected in human HEL cells assessed as reduction of virus-induced cytopathogenicity at 250 uM; type: functional, organism-based; summary of the method: as §4

Structure (SMILES)	Activity (MDCK)	Activity [1]	Activity (Vero)	Activity (HeLa)	Activity (HEL)	inhibition [2]	inhibition [3]	inhibition (Feline coronavirus)	inhibition (Felid alphaherpesvirus 1)	inhibition (Influenza B virus)	inhibition (Influenza A virus [4])	inhibition (Influenza A virus [5])	inhibition (Punta Toro virus)	inhibition (Sindbis virus)	inhibition (Coxsackievirus B4)	inhibition [6]	inhibition (Human respirovirus 3)	inhibition [7]	inhibition [8]	inhibition (Human alphaherpesvirus 1 [9])	also measured
CCOc1ccc(NC(=O)[C@H]2C[C@@H](P(=O)(OCC)OCC)N(C)O2)cc1 (racemic)	Non-toxic	Non-toxic	Non-toxic	Non-toxic	Non-toxic	inactive	inactive	inactive	inactive	inactive	inactive	inactive	inactive	inactive	inactive	inactive	inactive	inactive	inactive	inactive	inhibition [10]: inactive; inhibition (Human alphaherpesvirus 2): inactive; inhibition (Human alphaherpesvirus 1 [11]): inactive
CCOP(=O)(OCC)[C@@H]1C[C@H](C(=O)Nc2cc(OC)c(OC)c(OC)c2)ON1C (racemic)	Non-toxic	Non-toxic	Non-toxic	Non-toxic	Non-toxic	inactive	inactive	inactive	inactive	inactive	inactive	inactive	inactive	inactive	inactive	inactive	inactive	inactive	inactive	inactive	inhibition [10]: inactive; inhibition (Human alphaherpesvirus 2): inactive; inhibition (Human alphaherpesvirus 1 [11]): inactive
CCOP(=O)(OCC)[C@H]1C[C@H](C(=O)Nc2cccc(C#N)c2)ON1C (racemic)	Non-toxic	Non-toxic	Non-toxic	Non-toxic	Non-toxic	inactive	inactive	inactive	inactive	inactive	inactive	inactive	inactive	inactive	inactive	inactive	inactive	inactive	inactive	inactive	inhibition [10]: inactive; inhibition (Human alphaherpesvirus 2): inactive; inhibition (Human alphaherpesvirus 1 [11]): inactive
CCOP(=O)(OCC)[C@@H]1C[C@H](C(=O)Nc2cccc(C#N)c2)ON1C (racemic)	Non-toxic	Non-toxic	Non-toxic	Non-toxic	Non-toxic	inactive	inactive	inactive	inactive	inactive	inactive	inactive	inactive	inactive	inactive	inactive	inactive	inactive	inactive	inactive	inhibition [10]: inactive; inhibition (Human alphaherpesvirus 2): inactive; inhibition (Human alphaherpesvirus 1 [11]): inactive
CCOP(=O)(OCC)[C@H]1C[C@H](C(=O)Nc2ccc(C#N)cc2)ON1C (racemic)	Non-toxic	Non-toxic	Non-toxic	Non-toxic	Non-toxic	inactive	inactive	inactive	inactive	inactive	inactive	inactive	inactive	inactive	inactive	inactive	inactive	inactive	inactive	inactive	inhibition [10]: inactive; inhibition (Human alphaherpesvirus 2): inactive; inhibition (Human alphaherpesvirus 1 [11]): inactive
CCOP(=O)(OCC)[C@@H]1C[C@H](C(=O)Nc2cccc(C(C)=O)c2)ON1C (racemic)	Non-toxic	Non-toxic	Non-toxic	Non-toxic	Non-toxic	inactive	inactive	inactive	inactive	inactive	inactive	inactive	inactive	inactive	inactive	inactive	inactive	inactive	inactive	inactive	inhibition [10]: inactive; inhibition (Human alphaherpesvirus 2): inactive; inhibition (Human alphaherpesvirus 1 [11]): inactive
CCOP(=O)(OCC)[C@H]1C[C@H](C(=O)Nc2cccc(C)c2)ON1C (racemic)	Non-toxic	Non-toxic	Non-toxic	Non-toxic	Non-toxic	inactive	inactive	inactive	inactive	inactive	inactive	inactive	inactive	inactive	inactive	inactive	inactive	inactive	inactive	inactive	inhibition [10]: inactive; inhibition (Human alphaherpesvirus 2): inactive; inhibition (Human alphaherpesvirus 1 [11]): inactive
CCOP(=O)(OCC)[C@H]1C[C@H](C(=O)Nc2cccc(OC)c2)ON1C (racemic)	Non-toxic	Non-toxic	Non-toxic	Non-toxic	Non-toxic	inactive	inactive	inactive	inactive	inactive	inactive	inactive	inactive	inactive	inactive	inactive	inactive	inactive	inactive	inactive	inhibition [10]: inactive; inhibition (Human alphaherpesvirus 2): inactive; inhibition (Human alphaherpesvirus 1 [11]): inactive
